The source of these data is ChEMBL document CHEMBL4706643 (J Med Chem, 2021).

Calls of active or inactive are those of the source. No cut-off for these calls is given here.

The test system of series [1] is Hepatitis B virus. Description: Antiviral activity against HBV infected in human HepG2-NTCP cells assessed as reduction in HBeAg secretion cells inoculated with virus for 4 hrs at room temperature and 37 degree C for 24 hrs followed inoculum changed with PMM medium for every 2 days until day 5 post infection by ELISA. The format is functional, organism-based.
A short description of series [2]: Half life in C57BL/6 mouse plasma at 5 mg/kg, iv. The format is ADME, organism-based. The essentials: (§1)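 Male C57BL/6 mice (n = 3), single dose IV 5 mg/kg, IP 10 mg/kg or PO 10 mg/kg in DMSO:cremophor:0.9% NaCl 5:5:90; plasma parameters reported as means.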
A short description of series [3]: Half life in C57BL/6 mouse at 10 mg/kg, ip. The format is ADME, organism-based. The following applies: in vivo. Put shortly:
as §1

The nature of series [4]: Half life in C57BL/6 mouse at 10 mg/kg, po. The format is ADME, organism-based. The following applies: in vivo. Put shortly: as §1
Series [5] can be described thus: Cmax in C57BL/6 mouse at 10 mg/kg, ip. It is filed as ADME, organism-based. Also on record: route intraperitoneal, dose 10 mg/kg. The settings on record: in vivo. Put shortly: as §1
Series [6] deals with HepG2. Description: Antiviral activity against HBV genotype C infected in human HepG2-NTCP cells assessed as reduction in HBeAg secretion at 2 uM cells inoculated with virus for 4 hrs at room temperature and 37 degree C for 24 hrs followed inoculum changed with PMM medium for every 2 days until day 5 post infection by ELISA. It is filed as functional, cell-based. The following applies: time 28.0 hrs. Put shortly:
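HepG2-NTCP cells seeded 4–6 h, then primary maintenance medium 20–24 h; virus inoculum plus compound dilutions 4 h at room temperature, then 37 °C 24 h; medium changed every 2 days to PMM with 2% FBS until day 5 post infection. Secreted HBeAg measured by ELISA; IC50 by nonlinear regression from six or more points, three repeats.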

The subject of series [7] is Hepatitis B virus. The series is described as follows: Antiviral activity against HBV infected in human HepG2-NTCP cells assessed as reduction in HBV cccDNA levels cells inoculated with virus for 4 hrs at room temperature and 37 degree C for 24 hrs followed inoculum changed with PMM medium for every 2 days until day 5 post infection by DIG-labelled probe based southern blot analysis. The format is functional, organism-based. The settings on record: time 28.0 hrs. Put shortly: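 HepG2-NTCP cells infected with compound added together with HBV inoculum; DNA harvested day 5 post infection by modified Hirt extraction. Southern blot on 1.2% agarose, UV cross-linked, hybridised at 50 °C overnight with DIG-labelled full-length genotype D HBV genomic probe; chemiluminescent detection; 3.2, 2.1 and 1.7 kb HBV fragments as markers.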

In series [8] the test system is Hepatitis B virus. Description: Antiviral activity against HBV infected in human HepG2-NTCP cells assessed as reduction in HBV viral transcription at 10 uM cells inoculated with virus for 4 hrs at room temperature and 37 degree C for 24 hrs followed inoculum changed with PMM medium for every 2 days until day 5 post infection by DIG-labelled GAPDH based northern blot analysis. The format is functional, organism-based. The settings on record: time 28.0 hrs. The essentials: (§2)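 Infected HepG2-NTCP cells given compound either with the HBV inoculum or at dpi 3–5; RNA extracted with TRIzol, run on 1.0% agarose–formaldehyde/MOPS gel. Northern blot as for Southern, probed with DIG-labelled full-length HBV genome plus DIG-labelled GAPDH probe.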

For series [9], the system named is Hepatitis B virus. Description: Antiviral activity against HBV infected in human HepG2-NTCP cells assessed as reduction in HBV viral transcription at 10 uM treated 3 days post infection by northern blot analysis. The format is functional, organism-based. The settings on record: time 3.0 day. The essentials: as §2
Series [10] relates to Hepatitis delta virus. The series is described as follows: Antiviral activity […] infected in C57B/L transgenic mouse harbouring human NTCP assessed as decrease in viral RNA levels in liver at 40 mg/kg, ip administered as single dose followed by HDV challenge at day 2 and measured at day 8 post infection by qPCR analysis. The format is functional, organism-based. The settings on record: time 8.0 day. The essentials:
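Neonatal hNTCP-transgenic C57B/L mice received 40 mg/kg i.p. before HDV inoculation, either once or on two consecutive days (n = 4 per group; vehicle group n = 5). HDV was given at 5 × 10⁹ Geq i.p. on day 9 after birth, and mice were sacrificed on day 15. Liver RNA was assayed by RT-qPCR on cDNA from 20 ng RNA, with NTCP mRNA also measured. Group medians are shown.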
On the technique in general: Real-time PCR tracks product formation cycle by cycle.

Series [11] deals with T1, Hepatic sodium/bile acid cotransporter (Mus musculus, UniProt O08705).
T1 sequence (O08705 whole entry): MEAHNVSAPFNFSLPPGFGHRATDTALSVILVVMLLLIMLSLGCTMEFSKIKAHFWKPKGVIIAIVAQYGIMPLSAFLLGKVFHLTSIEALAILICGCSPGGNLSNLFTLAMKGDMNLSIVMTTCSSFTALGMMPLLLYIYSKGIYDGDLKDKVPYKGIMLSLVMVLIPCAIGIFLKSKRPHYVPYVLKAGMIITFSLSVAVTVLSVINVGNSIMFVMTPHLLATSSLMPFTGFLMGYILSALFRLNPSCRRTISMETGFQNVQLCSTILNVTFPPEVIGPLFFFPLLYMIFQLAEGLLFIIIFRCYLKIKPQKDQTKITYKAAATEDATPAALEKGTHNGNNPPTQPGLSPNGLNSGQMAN
Description: Inhibition of mouse NTCP-mediated [3H]-TCA uptake expressed in human HepG2 cells at 2 uM incubated for 2 hrs followed by substrate addition and measured for 10 mins by microbeta liquid scintillation counter analysis. The format is cell-based. The following applies: hepg2, 2.167 h, time 130 min. The essentials:
(§3)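 HepG2 cells expressing NTCP (human, mouse, monkey or tree shrew) seeded 4–6 h, PMM 20–24 h; compound 2 h, then Na+ Ringer's buffer with 2 μM 3H-TCA, 37 °C 10 min; PBS washes, lysis in 1% Triton X-100, scintillation counting. Single-concentration lines at 2 μM.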

The test system of series [12] is HepG2. Description: Inhibition of tree shrew NTCP-mediated [3H]-TCA uptake expressed in human HepG2 cells at 2 uM incubated for 2 hrs followed by substrate addition and measured for 10 mins by microbeta liquid scintillation counter analysis. The following applies: Scandentia. It is filed as cell-based. Put shortly:
as §3

In series [13] the target is T2, Solute carrier organic anion transporter family member 1B1 (Homo sapiens, UniProt Q9Y6L6).
T2 sequence (Q9Y6L6 whole entry): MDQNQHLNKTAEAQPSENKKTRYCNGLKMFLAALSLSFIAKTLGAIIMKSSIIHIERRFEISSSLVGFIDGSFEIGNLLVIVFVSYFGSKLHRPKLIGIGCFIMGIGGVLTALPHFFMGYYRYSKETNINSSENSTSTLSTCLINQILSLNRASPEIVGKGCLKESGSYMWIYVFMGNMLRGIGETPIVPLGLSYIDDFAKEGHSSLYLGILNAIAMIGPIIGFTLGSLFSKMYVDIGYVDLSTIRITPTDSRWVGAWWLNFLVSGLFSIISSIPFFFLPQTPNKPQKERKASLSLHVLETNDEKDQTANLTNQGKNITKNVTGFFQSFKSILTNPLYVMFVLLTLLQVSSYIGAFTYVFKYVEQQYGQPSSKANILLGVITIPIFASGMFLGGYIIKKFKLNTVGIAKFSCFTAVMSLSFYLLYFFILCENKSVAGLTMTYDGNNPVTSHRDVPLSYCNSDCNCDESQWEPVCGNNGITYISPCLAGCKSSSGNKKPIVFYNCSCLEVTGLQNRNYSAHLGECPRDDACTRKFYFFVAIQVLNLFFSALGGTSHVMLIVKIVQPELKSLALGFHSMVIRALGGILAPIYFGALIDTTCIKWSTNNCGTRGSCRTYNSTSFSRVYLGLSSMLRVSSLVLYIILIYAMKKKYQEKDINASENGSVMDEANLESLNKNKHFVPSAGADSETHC
Description: Inhibition of OATP1B1 (unknown origin) mediated [3H]-estrone sulfate uptake expressed in human HepG2 cells. It is filed as cell-based.

One may read the IC50 as the midpoint of a concentration-inhibition curve. The term half-life denotes how long it takes for the measured level to halve. What is called Cmax is the highest concentration seen after dosing. Turning to `CC[C@@H]1NC(=O)[C@H]([C@@H]2O[C@@H](Sc3cccc(OCc4ccccc4)c3)C[C@H]2C)N(C)C(=O)[C@H](C(C)C)N(C)C(=O)[C@H](CC(C)C)N(C)C(=O)[C@H](CC(C)C)N(C)C(=O)[C@@H](C)NC(=O)[C@H](C)NC(=O)[C@H](CC(C)C)N(C)C(=O)[C@H](C(C)C)NC(=O)[C@H](CC(C)C)N(C)C(=O)CN(C)C1=O`, the IC50 in series [1] is 110 nM; in series [13], 2270 nM. In addition, the figures for the half-life in [2], in series [3] and in series [4] were 6.03 h, 5.68 h and 5.65 h, respectively. The same molecule had a Cmax in [5] of 12400 ng/mL. Moreover, the outcome in series [6], in [8] and in series [10] was Active. Moreover, the Activity entry in [7] is “Dose-dependent effect”. Further, in series [9], the result was inactive. Besides, the “inhibition (INH)” value in series [11] was “Active”. In [12], the inhibition result is “Active”.
